Test results as given in ChEMBL document CHEMBL1123220, “Structure-activity studies of 16-methoxy-16-methyl prostaglandins” (1986).

How the values were obtained:
[1] = tested on: Mus musculus; assay: Compound was evaluated for diarrheal effect in mice (po administration); format: functional
Method in brief: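 Mice fasted 24 h, then given logarithmically graded oral doses of 100–4000 μg/kg. Animals caged singly on blotting paper for 1 h, and stool dampness spots scored on a 0–4 scale. ED50 calculated by the Miller–Tainter method.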

[2] = tested on: Rattus norvegicus; assay: Compound was evaluated for antisecretion activity using stomach perfusion test in the anesthetized rat (iv administration) in experiment 1; format: functional; details: read-out: ID50 (the source's name)
Method in brief: (§1)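 Stomach perfusion in anesthetized rats. Gastric hypersecretion driven by continuous iv histamine infusion at 1.5 mg/kg per hour. Compound given iv. ID50 read from a plot of response, as percent of control, against log dose.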

[3] = tested on: Rattus norvegicus; assay: Compound was evaluated for antisecretion activity using stomach perfusion test in the anesthetized rat (iv administration) in experiment 2; format: functional; details: read-out: ID50 (the source's name); method in brief: as §1
[4] = tested on: Rattus norvegicus; assay: Compound was evaluated for antisecretion activity using stomach perfusion test in the anesthetized rat (ig administration); format: functional; details: for ED50: Rattus norvegicus, Stomach, po, read-out: ID50 (the source's name)
[5] = tested on: Cricetinae gen. sp.; assay: (§2) Antifertility activity was determined in hamsters (two to six dose levels, 6-18 animals per group) treated subcutaneously (sc) from day 4 to day 6 of gestation.; format: functional, Mesocricetus auratus
Method in brief: (§3)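 Syrian Golden hamsters dosed sc on three consecutive days, gestation days 4 to 6. Two to six dose levels, 6–18 animals per group. Animals killed on day 10 of gestation, and implantation sites and live fetuses counted.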

[6] = Ratio of ED50 for diarrhea to ID50 (antisecretory activity); format: functional
[7] = tested on: Rattus norvegicus; assay: Compound was evaluated for antisecretion activity using stomach perfusion test in the anesthetized rat (iv administration); format: functional; details: read-out: ID50 (the source's name)
[8] = tested on: Cricetinae gen. sp.; assay: Antifertility activity was determined in hamsters (two to six dose levels, 6-18 animals per group) treated subcutaneously (sc) from day 4 to day 6 of gestation; format: functional, Mesocricetus auratus; method in brief: as §3
[9] = tested on: Rattus norvegicus; assay: Compound was evaluated for antisecretion activity using stomach perfusion test in the anesthetized rat (iv administration); At the dose of 500 ug/kg, some animals died; format: functional; details: read-out: ID50 (the source's name)
[10] = tested on: Cricetinae gen. sp.; assay: as §2; format: functional, Cricetulus griseus; method in brief: as §3
[11] = Mus musculus, po, read-out: ED50

Row | Compound | ED50 [5] [mg/kg] | ED50 [1, 11] [mg/kg] | ED50 [7] [mg/kg] | ED50 [8] [mg/kg] | other results
1 | CCCC[C@](C)(OC)[C@@H](O)/C=C/C1[C@H](O)CC(=O)[C@@H]1CCCCCCC(=O)OC (stereo in doubt; form 2) | – | – | – | – | ED50 [1]: 0.774 mg/kg; ED50 [2]: 0.1 mg/kg; ED50 [3]: 0.3 mg/kg
2 | CCCCC(OC)[C@H](O)/C=C/C1[C@H](O)CC(=O)[C@@H]1CCCCCCC(=O)O (some centres not stated) | – | – | – | – | ED50 [4]: > 0.1 mg/kg
3 | CCCCC[C@H](O)/C=C/[C@H]1[C@H](O)CC(=O)[C@@H]1C/C=C\CCCC(=O)O [DINOPROSTONE] | 0.7 | 1.5 | 0.026 | – | ED50 [4]: > 0.1 mg/kg; Ratio [6]: 58
4 | CCCC[C@](C)(OC)[C@H](O)/C=C/C1[C@H](O)CC(=O)[C@@H]1C/C=C\CCCC(=O)OC (some centres not stated) | – | 0.479 | 0.5 | > 1 | –
5 | CCCC[C@@](C)(OC)[C@@H](O)/C=C/C1[C@H](O)CC(=O)[C@@H]1C/C=C\CCCC(=O)OC (some centres not stated) | – | – | – | > 1 | –
6 | CCCC[C@@](C)(OC)[C@@H](O)/C=C/C1[C@H](O)CC(=O)[C@@H]1CCCCCCC(=O)OC (some centres not stated) | – | > 4 | > 1 | > 2.5 | –
7 | CCCC[C@@](C)(OC)[C@@H](O)/C=C/C1[C@H](O)C[C@H](O)[C@@H]1C/C=C\CCCC(=O)OC (some centres not stated) | > 4 | > 4 | > 2 | – | –
8 | CCCCC[C@H](O)/C=C/[C@@H]1[C@@H](C/C=C\CCCC(=O)O)[C@@H](O)C[C@H]1O [DINOPROST] | – | 0.57 | – | – | ED50 [9]: > 0.3 mg/kg; ED50 [10]: 0.06 mg/kg
9 | CCCC[C@@](C)(OC)[C@H](O)/C=C/C1[C@H](O)CC(=O)[C@@H]1C/C=C\CCCC(=O)OC (some centres not stated) | – | 0.757 | 0.0072 | > 1 | Ratio [6]: 105
10 | CCCC[C@](C)(OC)[C@@H](O)/C=C/C1[C@H](O)CC(=O)[C@@H]1CCCCCCC(=O)OC (stereo in doubt; form 1) | – | – | > 3 | > 2.5 | ED50 [1]: >4 mg/kg
11 | CCCC[C@@H](OC)[C@H](O)/C=C/C1[C@H](O)CC(=O)[C@@H]1C/C=C\CCCC(=O)O (some centres not stated) | – | – | > 0.05 | – | –
12 | CCCC[C@](C)(OC)[C@H](O)/C=C/C1[C@H](O)C[C@H](O)[C@@H]1C/C=C\CCCC(=O)OC (some centres not stated) | 1.5 | 1.81 | > 2 | – | –
13 | CCCCC[C@H](O)/C=C/[C@H]1[C@H](O)CC(=O)[C@@H]1CCCCCCC(=O)O [ALPROSTADIL] | 1.8 | 1.02 | 0.0285 | – | Ratio [6]: 36
14 | CCCC[C@](C)(OC)[C@@H](O)/C=C/C1[C@H](O)C[C@H](O)[C@@H]1C/C=C\CCCC(=O)OC (some centres not stated) | > 4 | > 4 | > 4 | – | –
15 | CCCC[C@](C)(OC)[C@@H](O)/C=C/C1[C@H](O)CC(=O)[C@@H]1C/C=C\CCCC(=O)OC (some centres not stated) | – | 0.912 | 1.5 | > 1 | –
16 | CCCC[C@@](C)(OC)[C@H](O)/C=C/C1[C@H](O)C[C@H](O)[C@@H]1C/C=C\CCCC(=O)OC (some centres not stated) | 0.6 | 0.888 | 1.5 | – | –
17 | CCCC[C@@](C)(OC)[C@H](O)/C=C/C1[C@H](O)CC(=O)[C@@H]1CCCCCCC(=O)OC (some centres not stated) | – | 1.35 | 0.0045 | > 2.5 | ID50 [4]: 0.015 mg/kg; ED50 [4]: 0.015 mg/kg; Ratio [6]: 300
